This is an account of results in BindingDB's records for doi:10.1021/acsmedchemlett.9b00225 (University of Minnesota Twin Cities, 2019).

Test [1] has as its target 5-hydroxytryptamine receptor 2B (Homo sapiens, UniProt P41595). Kind of test: Displacement of [3H]-LSD from human recombinant 5-HT2B receptor stably expressed in HEK cells after 90 mins by microbeta scintillation counting method. Put shortly: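 Radioligand binding run by the NIMH Psychoactive Drug Screening Program. Otherwise Ki comes from sigmoidal curve fits of triplicate measurements in a single experiment, or is averaged over repeated experiments each run in triplicate.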
A general note: In a radioligand displacement assay an active substance lowers the binding of a labelled ligand.

Test [2] addresses Sigma non-opioid intracellular receptor 1 (Homo sapiens, UniProt Q99720). Description: Displacement of [3H]-Pentazocine from human recombinant sigma1 receptor expressed in HEKT cells after 90 mins by microbeta scintillation counting method.

Sigma non-opioid intracellular receptor 1, sequence (Q99720 whole entry): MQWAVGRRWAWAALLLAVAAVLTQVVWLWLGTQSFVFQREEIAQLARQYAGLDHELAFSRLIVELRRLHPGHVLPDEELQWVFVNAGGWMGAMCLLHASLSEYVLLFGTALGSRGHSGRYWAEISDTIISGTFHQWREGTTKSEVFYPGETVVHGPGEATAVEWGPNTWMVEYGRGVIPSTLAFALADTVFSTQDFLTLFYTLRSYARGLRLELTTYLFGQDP
5-hydroxytryptamine receptor 2B, sequence (P41595 whole entry): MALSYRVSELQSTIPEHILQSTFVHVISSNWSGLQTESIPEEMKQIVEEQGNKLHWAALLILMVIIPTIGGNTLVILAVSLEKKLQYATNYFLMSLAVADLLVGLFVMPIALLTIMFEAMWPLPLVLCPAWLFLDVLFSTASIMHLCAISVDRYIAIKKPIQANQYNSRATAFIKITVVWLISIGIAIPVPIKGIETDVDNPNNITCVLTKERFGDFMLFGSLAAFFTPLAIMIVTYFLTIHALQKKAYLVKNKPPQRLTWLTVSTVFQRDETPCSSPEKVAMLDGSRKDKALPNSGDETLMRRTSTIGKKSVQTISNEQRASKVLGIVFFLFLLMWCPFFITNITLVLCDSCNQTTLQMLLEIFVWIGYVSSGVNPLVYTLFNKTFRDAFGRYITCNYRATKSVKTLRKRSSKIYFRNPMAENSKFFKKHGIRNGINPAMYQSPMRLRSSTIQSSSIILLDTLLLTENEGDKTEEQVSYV

By Ki is commonly meant the equilibrium dissociation constant of an inhibitor or competing ligand from its target. On to `CC[C@H]1c2ccc3ccccc3c2OC[C@@]1(C)N`, for which the Ki in test [1] was 2.51 nM.

On to `CC[C@H]1c2cc(-c3ccccc3)ccc2OC[C@@]1(C)N`, for which, in test [2], the Ki came out at 12.6 nM.
